Source: ChEMBL document CHEMBL4689842, “EUbOPEN Chemogenomics Library wave 1” (2021)

Experiments:
U2OS [1] = test: Incucyte cell viability with U2OS; assay type: toxicity, cell-based; conditions: human, 10 µM, compound concentration 10 uM; also: filed as whole numbers so only -1 and 0 and 1 occur
U2OS [2] = test: Multiplex assay against U2OS; assay type: toxicity, cell-based; conditions: human
Outline: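 Four dyes were applied at seeding to live cells: Hoechst33342, BioTracker Green Microtubule Cytoskeleton Dye, MitoTracker Red and Annexin V Alexa Fluor 680. Imaging after compound addition used a CQ1 microscope at 37°C and 5% CO2. CellPathfinder machine-learning gating then sorted cells into Hoechst high-intensity objects or normal cells, normal cells into healthy, pyknosed or fragmented nuclei, and pyknosed cells into mitotic or apoptotic, with tubulin, mitochondrial-mass and membrane-permeability phenotypes given as per cents of healthy-nucleus cells.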

[3] = 12 h, 1 µM, compound concentration 1 uM, replicate 1
[4] = 12 h, 1 µM, compound concentration 1 uM, replicate 2
[5] = 12 h, 10 µM, compound concentration 10 uM, replicate 1
[6] = 12 h, 10 µM, compound concentration 10 uM, replicate 2
[7] = 24 h, 1 µM, compound concentration 1 uM, replicate 1
[8] = 24 h, 1 µM, compound concentration 1 uM, replicate 2
[9] = 24 h, 10 µM, compound concentration 10 uM, replicate 1
[10] = 24 h, 10 µM, compound concentration 10 uM, replicate 2
[11] = 48 h, 1 µM, compound concentration 1 uM, replicate 1
[12] = 48 h, 1 µM, compound concentration 1 uM, replicate 2
[13] = 48 h, 10 µM, compound concentration 10 uM, replicate 1
[14] = 48 h, 10 µM, compound concentration 10 uM, replicate 2

CCCc1cc(C)[nH]c(=O)c1CNC(=O)c1cc(-c2ccc(N3CCN(C(C)C)CC3)nc2)cc2c1cnn2C(C)C
Growth Rate (U2OS [1]; 0 h, replicate number 2, timepoint 0 hours): 0
Growth Rate (U2OS [1]; 6 h, replicate number 1, timepoint 6 hours): 1
Growth Rate (U2OS [1]; 12 h, replicate number 1, timepoint 12 hours): 1
Growth Rate (U2OS [1]; 18 h, replicate number 1, timepoint 18 hours): 0
Growth Rate (U2OS [1]; 24 h, replicate number 1, timepoint 24 hours): 0
Growth Rate (U2OS [1]; 24 h, replicate number 2, timepoint 24 hours): 1
Population Apoptotic (%) (U2OS [2]; [3]): 64%
Population Fragmented Nuclei (%) (U2OS [2]; [3]): 21%
Population Healthy Nuclei (%) (U2OS [2]; [3]): 53%
Population Hoechst High Intensity Objects (%) (U2OS [2]; [3]): 15%
Population Membrane Permeable-Phenotype (%) (U2OS [2]; [3]): 13%
Population Mitochondria Different-Phenotype (%) (U2OS [2]; [3]): 81%
Population Mitotic Cells (%) (U2OS [2]; [3]): 35%
Population Normal (%) (U2OS [2]; [3]): 84%
Population Pyknosed Nuclei (%) (U2OS [2]; [3]): 24%
Population Tubulin-Different-Phenotype (%) (U2OS [2]; [3]): 81%
Total Cell Count (U2OS [2]; [3]): 124
Population Apoptotic (%) (U2OS [2]; [4]): 20%
Population Fragmented Nuclei (%) (U2OS [2]; [4]): 19%
Population Healthy Nuclei (%) (U2OS [2]; [4]): 70%
Population Hoechst High Intensity Objects (%) (U2OS [2]; [4]): 10%
Population Membrane Permeable-Phenotype (%) (U2OS [2]; [4]): 8%
Population Mitochondria Different-Phenotype (%) (U2OS [2]; [4]): 91%
Population Mitotic Cells (%) (U2OS [2]; [4]): 80%
Population Normal (%) (U2OS [2]; [4]): 89%
Population Pyknosed Nuclei (%) (U2OS [2]; [4]): 9%
Population Tubulin-Different-Phenotype (%) (U2OS [2]; [4]): 94%
Total Cell Count (U2OS [2]; [4]): 56
Population Apoptotic (%) (U2OS [2]; [5]): 70%
Population Fragmented Nuclei (%) (U2OS [2]; [5]): 24%
Population Healthy Nuclei (%) (U2OS [2]; [5]): 49%
Population Hoechst High Intensity Objects (%) (U2OS [2]; [5]): 8%
Population Membrane Permeable-Phenotype (%) (U2OS [2]; [5]): 64%
Population Mitotic Cells (%) (U2OS [2]; [5]): 29%
Population Normal (%) (U2OS [2]; [5]): 91%
Population Pyknosed Nuclei (%) (U2OS [2]; [5]): 26%
Population Tubulin-Different-Phenotype (%) (U2OS [2]; [5]): 98%
Total Cell Count (U2OS [2]; [5]): 82
Population Apoptotic (%) (U2OS [2]; [6]): 85%
Population Fragmented Nuclei (%) (U2OS [2]; [6]): 13%
Population Healthy Nuclei (%) (U2OS [2]; [6]): 47%
Population Hoechst High Intensity Objects (%) (U2OS [2]; [6]): 5%
Population Membrane Permeable-Phenotype (%) (U2OS [2]; [6]): 79%
Population Mitochondria Different-Phenotype (%) (U2OS [2]; [6]): 100%
Population Mitotic Cells (%) (U2OS [2]; [6]): 14%
Population Normal (%) (U2OS [2]; [6]): 94%
Population Pyknosed Nuclei (%) (U2OS [2]; [6]): 38%
Population Tubulin-Different-Phenotype (%) (U2OS [2]; [6]): 100%
Total Cell Count (U2OS [2]; [6]): 57
Population Apoptotic (%) (U2OS [2]; [7]): 71%
Population Fragmented Nuclei (%) (U2OS [2]; [7]): 18%
Population Healthy Nuclei (%) (U2OS [2]; [7]): 60%
Population Hoechst High Intensity Objects (%) (U2OS [2]; [7]): 13%
Population Membrane Permeable-Phenotype (%) (U2OS [2]; [7]): 20%
Population Mitochondria Different-Phenotype (%) (U2OS [2]; [7]): 89%
Population Mitotic Cells (%) (U2OS [2]; [7]): 28%
Population Normal (%) (U2OS [2]; [7]): 86%
Population Pyknosed Nuclei (%) (U2OS [2]; [7]): 21%
Population Tubulin-Different-Phenotype (%) (U2OS [2]; [7]): 79%
Total Cell Count (U2OS [2]; [7]): 132
Population Apoptotic (%) (U2OS [2]; [8]): 33%
Population Fragmented Nuclei (%) (U2OS [2]; [8]): 20%
Population Healthy Nuclei (%) (U2OS [2]; [8]): 51%
Population Hoechst High Intensity Objects (%) (U2OS [2]; [8]): 10%
Population Membrane Permeable-Phenotype (%) (U2OS [2]; [8]): 10%
Population Mitochondria Different-Phenotype (%) (U2OS [2]; [8]): 78%
Population Mitotic Cells (%) (U2OS [2]; [8]): 66%
Population Normal (%) (U2OS [2]; [8]): 90%
Population Pyknosed Nuclei (%) (U2OS [2]; [8]): 27%
Population Tubulin-Different-Phenotype (%) (U2OS [2]; [8]): 82%
Total Cell Count (U2OS [2]; [8]): 53
Population Apoptotic (%) (U2OS [2]; [9]): 88%
Population Fragmented Nuclei (%) (U2OS [2]; [9]): 23%
Population Healthy Nuclei (%) (U2OS [2]; [9]): 36%
Population Membrane Permeable-Phenotype (%) (U2OS [2]; [9]): 80%
Population Mitotic Cells (%) (U2OS [2]; [9]): 11%
Population Pyknosed Nuclei (%) (U2OS [2]; [9]): 39%
Total Cell Count (U2OS [2]; [9]): 75
Population Apoptotic (%) (U2OS [2]; [10]): 91%
Population Fragmented Nuclei (%) (U2OS [2]; [10]): 8%
Population Healthy Nuclei (%) (U2OS [2]; [10]): 48%
Population Hoechst High Intensity Objects (%) (U2OS [2]; [10]): 9%
Population Membrane Permeable-Phenotype (%) (U2OS [2]; [10]): 85%
Population Mitochondria Different-Phenotype (%) (U2OS [2]; [10]): 100%
Population Mitotic Cells (%) (U2OS [2]; [10]): 8%
Population Normal (%) (U2OS [2]; [10]): 90%
Population Pyknosed Nuclei (%) (U2OS [2]; [10]): 42%
Population Tubulin-Different-Phenotype (%) (U2OS [2]; [10]): 100%
Total Cell Count (U2OS [2]; [10]): 60
Population Apoptotic (%) (U2OS [2]; [11]): 70%
Population Fragmented Nuclei (%) (U2OS [2]; [11]): 23%
Population Healthy Nuclei (%) (U2OS [2]; [11]): 56%
Population Hoechst High Intensity Objects (%) (U2OS [2]; [11]): 10%
Population Membrane Permeable-Phenotype (%) (U2OS [2]; [11]): 18%
Population Mitochondria Different-Phenotype (%) (U2OS [2]; [11]): 83%
Population Mitotic Cells (%) (U2OS [2]; [11]): 29%
Population Normal (%) (U2OS [2]; [11]): 89%
Population Pyknosed Nuclei (%) (U2OS [2]; [11]): 20%
Population Tubulin-Different-Phenotype (%) (U2OS [2]; [11]): 77%
Total Cell Count (U2OS [2]; [11]): 142
Population Apoptotic (%) (U2OS [2]; [12]): 46%
Population Fragmented Nuclei (%) (U2OS [2]; [12]): 22%
Population Healthy Nuclei (%) (U2OS [2]; [12]): 59%
Population Hoechst High Intensity Objects (%) (U2OS [2]; [12]): 12%
Population Membrane Permeable-Phenotype (%) (U2OS [2]; [12]): 27%
Population Mitochondria Different-Phenotype (%) (U2OS [2]; [12]): 72%
Population Mitotic Cells (%) (U2OS [2]; [12]): 53%
Population Normal (%) (U2OS [2]; [12]): 87%
Population Pyknosed Nuclei (%) (U2OS [2]; [12]): 18%
Population Tubulin-Different-Phenotype (%) (U2OS [2]; [12]): 74%
Total Cell Count (U2OS [2]; [12]): 65
Population Apoptotic (%) (U2OS [2]; [13]): 95%
Population Fragmented Nuclei (%) (U2OS [2]; [13]): 26%
Population Healthy Nuclei (%) (U2OS [2]; [13]): 15%
Population Hoechst High Intensity Objects (%) (U2OS [2]; [13]): 14%
Population Membrane Permeable-Phenotype (%) (U2OS [2]; [13]): 89%
Population Mitochondria Different-Phenotype (%) (U2OS [2]; [13]): 100%
Population Mitotic Cells (%) (U2OS [2]; [13]): 4%
Population Normal (%) (U2OS [2]; [13]): 85%
Population Pyknosed Nuclei (%) (U2OS [2]; [13]): 57%
Population Tubulin-Different-Phenotype (%) (U2OS [2]; [13]): 100%
Total Cell Count (U2OS [2]; [13]): 95
Population Apoptotic (%) (U2OS [2]; [14]): 100%
Population Fragmented Nuclei (%) (U2OS [2]; [14]): 13%
Population Healthy Nuclei (%) (U2OS [2]; [14]): 37%
Population Hoechst High Intensity Objects (%) (U2OS [2]; [14]): 16%
Population Membrane Permeable-Phenotype (%) (U2OS [2]; [14]): 96%
Population Mitotic Cells (%) (U2OS [2]; [14]): 0%
Population Normal (%) (U2OS [2]; [14]): 83%
Population Pyknosed Nuclei (%) (U2OS [2]; [14]): 49%
Total Cell Count (U2OS [2]; [14]): 82
